Reference: ChEMBL document CHEMBL5257137, “Inhibition of Thiamine Diphosphate-Dependent Enzymes by Triazole-Based Thiamine Analogues” (ACS Med Chem Lett, 2023)

Assays:
Escherichia coli [1] = assay: Inhibition of Escherichia coli OGDHc E1 subunit assessed as DCPIP reduction at 250 uM preincubated for 60 mins followed by […] addition using 50 uM ThDP as substrate by microplate reader analysis
In short: (§1)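 Single-point preliminary screen with compound at 250 μM and ThDP at 50 μM. Values are means of three technical replicates.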

Aerococcus viridans [2] = assay: Inhibition of Aerococcus viridans pyruvate oxidase at 250 uM preincubated for 30 mins followed by pyruvate addition using 50 uM ThDP as substrate by microplate reader analysis; in short: as §1
Aerococcus viridans [3] = assay: Inhibition of Aerococcus viridans pyruvate oxidase at 250 uM preincubated for 30 mins followed by pyruvate addition using 125 uM ThDP as substrate by microplate reader analysis
Escherichia coli [4] = assay: Inhibition of Escherichia coli OGDHc E1 subunit assessed as DCPIP reduction at 250 uM preincubated for 60 mins followed by […] addition using 125 uM ThDP as substrate by microplate reader analysis
[5] = target: T1, Pyruvate dehydrogenase E1 component subunit alpha, somatic form, mitochondrial (Sus scrofa, UniProt P29804); assay: Inhibition of porcine PDHc E1-subunit assessed as inhibition constant preincubated for 30 mins followed by pyruvate addition using 10 uM ThDP as substrate by microplate reader analysis
T1 sequence (P29804 whole entry): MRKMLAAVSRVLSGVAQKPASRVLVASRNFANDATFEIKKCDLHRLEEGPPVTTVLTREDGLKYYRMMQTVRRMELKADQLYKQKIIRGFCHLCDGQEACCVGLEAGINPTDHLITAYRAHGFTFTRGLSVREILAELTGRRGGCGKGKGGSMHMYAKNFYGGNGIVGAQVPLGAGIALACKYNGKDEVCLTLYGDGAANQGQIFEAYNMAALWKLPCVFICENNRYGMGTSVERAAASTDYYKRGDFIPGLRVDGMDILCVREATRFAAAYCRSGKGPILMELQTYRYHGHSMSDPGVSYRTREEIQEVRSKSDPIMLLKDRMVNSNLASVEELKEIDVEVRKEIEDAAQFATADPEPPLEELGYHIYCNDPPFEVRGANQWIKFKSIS

[6] = target: T1, Pyruvate dehydrogenase E1 component subunit alpha, somatic form, mitochondrial; assay: Inhibition of porcine PDHc E1-subunit assessed as DCPIP reduction preincubated for 30 mins followed by pyruvate addition using 10 uM ThDP as substrate by microplate reader analysis
Plasmodium falciparum [7] = assay: Antiplasmodial activity against chloroquine-sensitive Plasmodium falciparum 3D7 infected in human erythrocyte assessed as inhibition of parasite proliferation in thiamine free medium by SYBR-Safe assay; format: functional, organism-based; settings: 3D7, Erythrocyte
In short: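 3D7 parasites in human erythrocytes cultured in thiamine-free medium with a range of compound concentrations. […] Means come from three independent experiments, each run in three technical replicates.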

Plasmodium falciparum [8] = assay: Antiplasmodial activity against chloroquine-sensitive Plasmodium falciparum 3D7 infected in human erythrocyte assessed as inhibition of parasite proliferation in presence of 297uM thiamine by SYBR-Safe assay; format: functional, organism-based; settings: 3D7, Erythrocyte
In short: (§2)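 P. falciparum 3D7-infected erythrocytes were exposed to compound in culture medium with added thiamine, 2.97 μM or 297 μM. Proliferation was read as parasite DNA by SYBR-Safe assay.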

Plasmodium falciparum [9] = assay: Antiplasmodial activity against Plasmodium falciparum 3D7 infected in human erythrocyte assessed as intraerythrocytic growth inhibition in presence thiamine-rich medium by [3H]-hypoxanthine incorporation assay; format: functional, organism-based; settings: 3D7, Erythrocyte
Plasmodium falciparum [10] = assay: Antiplasmodial activity against chloroquine-sensitive Plasmodium falciparum 3D7 infected in human erythrocyte assessed as inhibition of parasite proliferation in presence of 2.97uM thiamine by SYBR-Safe assay; format: functional, organism-based; settings: 3D7, Erythrocyte; in short: as §2
Plasmodium falciparum [11] = assay: Antiplasmodial activity against Plasmodium falciparum 3D7 infected in human erythrocyte assessed as intraerythrocytic growth inhibition in thiamine-free medium by [3H]-hypoxanthine incorporation assay; format: functional, organism-based; settings: 3D7, Erythrocyte

Structure (SMILES)	inhibition (Escherichia coli [1]) [%]	inhibition (Aerococcus viridans [2]) [%]	inhibition (Aerococcus viridans [3]) [%]	inhibition (Escherichia coli [4]) [%]	also measured
Cc1ncc(Cn2cc(CCCn3cc(-c4ccc(F)cc4)nn3)nn2)c(N)n1	< 20	< 20	< 20	< 20	–
COc1ccc(-c2cn(CCCc3cn(Cc4cnc(C)nc4N)nn3)nn2)cc1	< 20	< 20	< 20	< 20	–
Cc1ncc(Cn2cc(CCn3cc(-c4ccccc4)nn3)nn2)c(N)n1	–	–	< 20	< 20	–
Cc1ncc(Cn2cc(CCn3cc(-c4ccc(F)cc4)nn3)nn2)c(N)n1	–	< 20	< 20	< 20	–
Cc1ncc(Cn2cc(CCCCC(=O)NO)nn2)c(N)n1	–	–	–	–	Ki [5]: 0.04 µM; IC50 [6]: 8 µM; IC50 (Plasmodium falciparum [7]): 3 µM
Cc1ncc(Cn2cc(CCCCn3cc(-c4ccc(F)cc4)nn3)nn2)c(N)n1	< 20	< 20	< 20	< 20	–
Cc1ncc(Cn2cc(CCCC(=O)NO)nn2)c(N)n1	–	–	–	–	Ki [5]: 0.045 µM; IC50 [6]: 9 µM
Cc1ncc(Cn2cc(CCCn3cc(-c4ccccc4)nn3)nn2)c(N)n1	< 20	< 20	< 20	< 20	–
Cc1ncc(C[n+]2csc(CCO)c2C)c(O)n1	–	–	–	–	IC50 (Plasmodium falciparum [8]): 5500 µM; IC50 (Plasmodium falciparum [9]): 5.2 µM; IC50 (Plasmodium falciparum [10]): 5200 µM; IC50 (Plasmodium falciparum [11]): 11 µM; IC50 (Plasmodium falciparum [7]): 11 µM
COc1ccc(-c2cn(CCCCc3cn(Cc4cnc(C)nc4N)nn3)nn2)cc1	< 20	< 20	< 20	< 20	IC50 [6]: 6 µM
COc1ccc(-c2cn(CCc3cn(Cc4cnc(C)nc4N)nn3)nn2)cc1	–	< 20	< 20	< 20	–
Cc1ncc(Cn2cc(CCCCn3cc(-c4ccccc4)nn3)nn2)c(N)n1	< 20	< 20	< 20	< 20	–
